Measured values published in ChEMBL document CHEMBL4359902, “Development of novel chromeno[4,3-c]pyrazol-4(2H)-one derivates bearing sulfonylpiperazine as antitumor inhibitors targeting PI3Kα” (Eur J Med Chem, 2019).

Tests used:
HL-60 = experiment: Antiproliferative activity against human HL60 cells assessed as reduction in cell viability after 48 hrs by MTT assay; assay type: functional, cell-based; conditions: HL-60, 48 h
A549 = experiment: Antiproliferative activity against human A549 cells assessed as reduction in cell viability after 48 hrs by MTT assay; assay type: functional, cell-based; conditions: A549, 48 h
HCT-116 [1] = experiment: Antiproliferative activity against human HCT116 cells assessed as reduction in cell viability after 48 hrs by MTT assay; assay type: functional, cell-based; conditions: HCT-116, 48 h
Huh-7 = experiment: Antiproliferative activity against human HuH7 cells assessed as reduction in cell viability after 48 hrs by MTT assay; assay type: functional, cell-based; conditions: Huh-7, 48 h
HCT-116 [2] = experiment: Antitumour activity against human HCT116 cells xenografted in nude mouse assessed as tumour growth inhibition at 10 mg/kg, ig administered every 3 days for 3 weeks and measured after 3 weeks relative to control; assay type: functional; conditions: HCT-116, po, read-out: TGI
Summary of the method: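 HCT-116 cells (5 × 10^6 per animal) injected into right flank of nude mice; at ~100 mm³ tumours, randomized into groups of 6. Dosed 10 mg/kg in 5% CMC-Na intragastrically every three days for three weeks; vehicle control 5% CMC-Na. Body weight and tumour size recorded every three days, volume = 0.5 × length × width²; tumours excised and weighed at end. Mean ± SD.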

[3] = target: Serine/threonine-protein kinase mTOR (Homo sapiens, UniProt P42345); experiment: Inhibition of mTOR (unknown origin)
[4] = target: Phosphatidylinositol 4,5-bisphosphate 3-kinase catalytic subunit beta isoform (Homo sapiens, UniProt P42338); experiment: Inhibition of PI3Kbeta (unknown origin) using diC8-PI(4,5)P2 as substrate incubated for 3 hrs in presence of ATP by fluorescence polarization assay
Phosphatidylinositol 4,5-bisphosphate 3-kinase catalytic subunit beta isoform, sequence (P42338 whole entry, canonical isoform): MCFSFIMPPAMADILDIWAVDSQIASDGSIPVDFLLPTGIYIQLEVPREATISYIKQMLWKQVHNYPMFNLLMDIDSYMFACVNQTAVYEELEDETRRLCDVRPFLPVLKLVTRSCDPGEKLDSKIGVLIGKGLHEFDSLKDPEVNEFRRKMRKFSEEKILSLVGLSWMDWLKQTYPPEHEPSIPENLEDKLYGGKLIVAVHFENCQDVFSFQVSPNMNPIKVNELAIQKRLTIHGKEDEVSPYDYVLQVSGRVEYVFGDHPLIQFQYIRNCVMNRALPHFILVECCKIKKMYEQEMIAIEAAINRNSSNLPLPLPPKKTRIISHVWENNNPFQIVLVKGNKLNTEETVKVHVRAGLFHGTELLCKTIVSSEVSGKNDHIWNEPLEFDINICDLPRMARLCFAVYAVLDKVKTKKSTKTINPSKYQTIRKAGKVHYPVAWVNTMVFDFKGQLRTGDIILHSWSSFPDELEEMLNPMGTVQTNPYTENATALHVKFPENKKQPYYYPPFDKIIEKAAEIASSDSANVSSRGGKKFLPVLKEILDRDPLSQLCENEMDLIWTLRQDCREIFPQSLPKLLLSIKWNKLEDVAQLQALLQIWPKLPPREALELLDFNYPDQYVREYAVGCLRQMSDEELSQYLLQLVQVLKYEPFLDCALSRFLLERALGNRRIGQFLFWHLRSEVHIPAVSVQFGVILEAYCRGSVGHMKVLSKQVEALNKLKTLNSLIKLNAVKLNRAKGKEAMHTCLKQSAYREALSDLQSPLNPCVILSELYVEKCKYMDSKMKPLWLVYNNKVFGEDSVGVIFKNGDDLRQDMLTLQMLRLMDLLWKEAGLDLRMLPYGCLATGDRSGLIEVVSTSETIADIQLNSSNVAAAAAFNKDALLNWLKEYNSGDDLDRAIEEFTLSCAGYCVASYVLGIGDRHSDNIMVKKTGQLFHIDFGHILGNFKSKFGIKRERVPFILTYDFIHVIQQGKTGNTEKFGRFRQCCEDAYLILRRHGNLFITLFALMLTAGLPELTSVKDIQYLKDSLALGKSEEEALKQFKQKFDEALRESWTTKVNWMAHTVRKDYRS
Summary of the method: (§1)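 Fluorescence polarization competition assay, 10 μL reactions at pH 7: 2.5 mM MgCl₂, 5 mM HEPES, ATP, 10 mM DTT, 50 ng PI3K isoform, diC8-PI(4,5)P2 substrate. After 3 h at room temperature, reactions were chelator-quenched. Phosphoinositide binding protein and fluorophore-labelled tracer were added, then 1 h dark equilibration and polarization read.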

[5] = target: T1, Phosphatidylinositol 4,5-bisphosphate 3-kinase catalytic subunit delta isoform (Homo sapiens, UniProt O00329); experiment: Inhibition of PI3Kdelta (unknown origin) using diC8-PI(4,5)P2 as substrate incubated for 3 hrs in presence of ATP by fluorescence polarization assay; summary of the method: as §1
T1 sequence (O00329 whole entry): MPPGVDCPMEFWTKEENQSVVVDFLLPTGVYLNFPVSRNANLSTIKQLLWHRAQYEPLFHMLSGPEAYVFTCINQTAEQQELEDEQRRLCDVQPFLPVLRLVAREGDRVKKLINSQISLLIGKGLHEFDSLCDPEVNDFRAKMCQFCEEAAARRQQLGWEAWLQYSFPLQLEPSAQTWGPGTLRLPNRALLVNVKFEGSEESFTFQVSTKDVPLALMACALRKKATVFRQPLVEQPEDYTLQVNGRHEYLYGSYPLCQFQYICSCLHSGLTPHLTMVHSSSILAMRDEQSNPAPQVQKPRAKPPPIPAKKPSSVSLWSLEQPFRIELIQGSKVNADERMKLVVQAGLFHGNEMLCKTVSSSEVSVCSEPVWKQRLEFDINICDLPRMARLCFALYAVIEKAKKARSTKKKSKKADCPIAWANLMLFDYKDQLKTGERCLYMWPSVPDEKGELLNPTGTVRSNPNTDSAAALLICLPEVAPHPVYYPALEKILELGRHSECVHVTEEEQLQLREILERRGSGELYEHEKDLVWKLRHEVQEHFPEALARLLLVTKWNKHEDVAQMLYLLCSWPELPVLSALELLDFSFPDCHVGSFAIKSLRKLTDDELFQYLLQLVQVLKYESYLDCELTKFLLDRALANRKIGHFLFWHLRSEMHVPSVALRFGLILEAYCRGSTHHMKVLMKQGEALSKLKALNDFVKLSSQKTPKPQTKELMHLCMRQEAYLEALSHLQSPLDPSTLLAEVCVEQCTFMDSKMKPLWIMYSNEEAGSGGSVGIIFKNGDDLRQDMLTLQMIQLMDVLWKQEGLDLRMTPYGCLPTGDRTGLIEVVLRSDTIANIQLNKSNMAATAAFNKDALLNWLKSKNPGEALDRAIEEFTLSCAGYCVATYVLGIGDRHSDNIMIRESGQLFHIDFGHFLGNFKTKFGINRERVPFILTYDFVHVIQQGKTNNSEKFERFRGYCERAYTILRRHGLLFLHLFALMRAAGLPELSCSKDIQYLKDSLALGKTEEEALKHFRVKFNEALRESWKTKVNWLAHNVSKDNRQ

[6] = Cytotoxicity against human 293T cells; assay type: cell-based; conditions: HEK-293T cells
[7] = target: Phosphatidylinositol 4,5-bisphosphate 3-kinase catalytic subunit alpha isoform (Homo sapiens, UniProt P42336); experiment: Inhibition of PI3Kalpha (unknown origin) using diC8-PI(4,5)P2 as substrate incubated for 3 hrs in presence of ATP by fluorescence polarization assay; summary of the method: as §1
Phosphatidylinositol 4,5-bisphosphate 3-kinase catalytic subunit alpha isoform, sequence (P42336 whole entry, canonical isoform): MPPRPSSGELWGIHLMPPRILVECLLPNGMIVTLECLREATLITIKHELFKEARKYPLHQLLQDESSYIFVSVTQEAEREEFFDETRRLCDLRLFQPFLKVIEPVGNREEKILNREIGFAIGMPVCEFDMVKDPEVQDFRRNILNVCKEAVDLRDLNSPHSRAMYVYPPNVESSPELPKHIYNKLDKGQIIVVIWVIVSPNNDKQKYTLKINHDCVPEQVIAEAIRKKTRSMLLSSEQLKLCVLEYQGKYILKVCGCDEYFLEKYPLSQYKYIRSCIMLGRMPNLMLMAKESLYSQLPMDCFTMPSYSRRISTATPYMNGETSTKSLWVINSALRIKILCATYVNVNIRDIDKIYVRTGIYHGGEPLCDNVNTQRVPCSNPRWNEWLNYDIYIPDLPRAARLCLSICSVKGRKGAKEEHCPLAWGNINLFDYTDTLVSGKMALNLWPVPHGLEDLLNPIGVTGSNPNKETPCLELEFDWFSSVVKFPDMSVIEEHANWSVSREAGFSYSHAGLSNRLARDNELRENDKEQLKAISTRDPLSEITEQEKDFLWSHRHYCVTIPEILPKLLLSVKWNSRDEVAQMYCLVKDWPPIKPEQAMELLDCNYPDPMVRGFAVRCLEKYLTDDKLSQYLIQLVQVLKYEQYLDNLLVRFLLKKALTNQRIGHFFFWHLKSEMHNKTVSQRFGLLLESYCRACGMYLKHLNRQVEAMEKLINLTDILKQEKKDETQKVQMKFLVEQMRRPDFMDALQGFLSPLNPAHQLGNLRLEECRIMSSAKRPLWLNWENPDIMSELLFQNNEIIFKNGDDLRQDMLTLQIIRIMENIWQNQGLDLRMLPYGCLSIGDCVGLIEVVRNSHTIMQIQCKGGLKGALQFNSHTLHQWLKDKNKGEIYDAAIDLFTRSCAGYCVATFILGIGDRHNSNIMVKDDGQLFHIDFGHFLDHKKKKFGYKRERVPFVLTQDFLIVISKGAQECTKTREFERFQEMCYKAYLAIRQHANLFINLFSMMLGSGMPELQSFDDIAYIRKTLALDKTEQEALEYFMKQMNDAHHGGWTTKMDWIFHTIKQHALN

[8] = target: Phosphatidylinositol 4,5-bisphosphate 3-kinase catalytic subunit gamma isoform (Homo sapiens, UniProt P48736); experiment: Inhibition of PI3Kgamma (unknown origin) using diC8-PI(4,5)P2 as substrate incubated for 3 hrs in presence of ATP by fluorescence polarization assay; summary of the method: as §1
Phosphatidylinositol 4,5-bisphosphate 3-kinase catalytic subunit gamma isoform, sequence (P48736 whole entry, canonical isoform): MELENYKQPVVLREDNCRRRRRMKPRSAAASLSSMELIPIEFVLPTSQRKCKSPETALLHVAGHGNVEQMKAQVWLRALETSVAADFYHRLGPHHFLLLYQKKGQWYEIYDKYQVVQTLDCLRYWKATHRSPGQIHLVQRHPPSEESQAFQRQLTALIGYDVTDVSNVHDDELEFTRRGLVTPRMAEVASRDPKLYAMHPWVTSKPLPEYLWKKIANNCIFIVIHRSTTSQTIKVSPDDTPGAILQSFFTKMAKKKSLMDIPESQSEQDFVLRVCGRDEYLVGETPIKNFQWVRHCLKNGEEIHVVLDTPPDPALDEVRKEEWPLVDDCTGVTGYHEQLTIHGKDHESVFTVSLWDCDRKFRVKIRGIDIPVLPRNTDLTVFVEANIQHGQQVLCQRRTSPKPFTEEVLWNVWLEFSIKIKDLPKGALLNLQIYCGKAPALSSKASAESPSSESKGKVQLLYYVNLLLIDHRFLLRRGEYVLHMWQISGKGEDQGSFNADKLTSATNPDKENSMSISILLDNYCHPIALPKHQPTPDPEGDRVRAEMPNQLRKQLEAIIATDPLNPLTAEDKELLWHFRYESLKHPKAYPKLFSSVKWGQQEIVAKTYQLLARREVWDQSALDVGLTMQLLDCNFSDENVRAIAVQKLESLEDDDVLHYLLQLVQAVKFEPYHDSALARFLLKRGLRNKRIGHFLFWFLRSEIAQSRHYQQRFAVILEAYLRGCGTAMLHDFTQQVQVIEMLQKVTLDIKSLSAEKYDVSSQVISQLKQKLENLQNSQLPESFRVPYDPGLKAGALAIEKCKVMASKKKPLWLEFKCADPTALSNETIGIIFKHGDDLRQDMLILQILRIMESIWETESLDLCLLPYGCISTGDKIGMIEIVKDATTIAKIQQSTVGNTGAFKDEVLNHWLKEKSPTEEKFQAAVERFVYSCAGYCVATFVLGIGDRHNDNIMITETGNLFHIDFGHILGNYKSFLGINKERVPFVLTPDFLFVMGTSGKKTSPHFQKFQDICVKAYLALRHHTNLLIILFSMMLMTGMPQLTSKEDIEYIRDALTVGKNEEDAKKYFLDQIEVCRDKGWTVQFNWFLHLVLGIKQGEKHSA

| SMILES | IC50 (HL-60) [µM] | IC50 (A549) [µM] | IC50 (HCT-116 [1]) [µM] | IC50 (Huh-7) [µM] | inhibition in vivo at 10 mg/kg (HCT-116 [2]) [%] | IC50 [3] [µM] | IC50 [4] [µM] | IC50 [5] [µM] | CC50 [6] [µM] | IC50 [7] [µM] | IC50 [8] [µM] |
| --- | --- | --- | --- | --- | --- | --- | --- | --- | --- | --- | --- |
| O=c1oc2ccccc2c2nn(CN3CCN(S(=O)(=O)C4CC4)CC3)cc12 | 71.4 | 82 | 69.3 | 79 | – | – | – | – | – | – | – |
| O=c1cc(N2CCOCC2)oc2c(-c3ccccc3)cccc12 [LY-294002] | – | – | – | – | 35.2 | > 10 | – | – | – | – | – |
| O=c1oc2ccccc2c2nn(CN3CCN(S(=O)(=O)CCCCl)CC3)cc12 | 55.1 | 52.1 | 38 | 48.5 | – | – | – | – | – | – | – |
| CS(=O)(=O)N1CCN(Cn2cc3c(=O)oc4ccccc4c3n2)CC1 | > 100 | > 100 | > 100 | 97.1 | – | – | – | – | – | – | – |
| CCCCS(=O)(=O)N1CCN(Cn2cc3c(=O)oc4ccccc4c3n2)CC1 | > 100 | > 100 | 87.9 | > 100 | – | – | – | – | – | – | – |
| CCS(=O)(=O)N1CCN(Cn2cc3c(=O)oc4ccccc4c3n2)CC1 | > 100 | > 100 | > 100 | > 100 | – | – | – | – | – | – | – |
| O=c1oc2ccccc2c2nn(CN3CCN(S(=O)(=O)c4ccccc4[N+](=O)[O-])CC3)cc12 | 8.23 | 7.66 | 4.87 | 7.92 | – | 8.37 | 9.14 | 6.15 | 372 | > 10 | 8.42 |
| O=c1oc2ccccc2c2nn(CN3CCN(S(=O)(=O)c4cccc([N+](=O)[O-])c4)CC3)cc12 | 2.01 | 3.67 | 1.29 | 3.65 | – | > 10 | > 10 | > 10 | 412 | 6.18 | 9.34 |
| CC(C)(C)c1ccc(S(=O)(=O)N2CCN(Cn3cc4c(=O)oc5ccccc5c4n3)CC2)cc1 | 0.84 | 0.74 | 0.47 | 0.9 | – | > 10 | 2.65 | 0.75 | 231 | 0.95 | 1.32 |
| O=c1oc2ccccc2c2nn(CN3CCN(S(=O)(=O)c4ccc(Br)cc4)CC3)cc12 | 4.78 | 3.09 | 1.89 | 5.08 | – | > 10 | 9.71 | 9.31 | 387 | 8.3 | > 10 |
| O=c1oc2ccccc2c2nn(CN3CCN(S(=O)(=O)c4ccc(F)cc4)CC3)cc12 | 6.33 | 5.11 | 2.45 | 6.44 | – | 9.12 | > 10 | 9.76 | 298 | 8.91 | 7.51 |
| Cn1c(=O)n(-c2ccc(C(C)(C)C#N)cc2)c2c3cc(-c4cnc5ccccc5c4)ccc3ncc21 [DACTOLISIB] | 0.91 | 0.38 | 0.24 | 0.53 | – | – | – | – | – | – | – |
| O=c1oc2ccccc2c2nn(CN3CCN(S(=O)(=O)c4ccccc4)CC3)cc12 | 22.1 | 13.9 | 7.53 | 11.3 | – | – | – | – | – | – | – |
| CCCS(=O)(=O)N1CCN(Cn2cc3c(=O)oc4ccccc4c3n2)CC1 | 89.4 | 79.7 | 57.6 | 87.6 | – | – | – | – | – | – | – |
| Cc1cc(C)c(S(=O)(=O)N2CCN(Cn3cc4c(=O)oc5ccccc5c4n3)CC2)c(C)c1 | 0.11 | 0.11 | 0.09 | 0.3 | – | 7.44 | 0.41 | 0.23 | 354 | 0.12 | 0.14 |
| COc1ccc(S(=O)(=O)N2CCN(Cn3cc4c(=O)oc5ccccc5c4n3)CC2)cc1 | 24.5 | 27.4 | 12.1 | 34 | – | – | – | – | – | – | – |
| CC(C)c1cc(C(C)C)c(S(=O)(=O)N2CCN(Cn3cc4c(=O)oc5ccccc5c4n3)CC2)c(C(C)C)c1 | 0.09 | 0.09 | 0.08 | 0.14 | – | > 10 | 0.21 | 0.42 | 332 | 0.042 | 0.11 |
| O=c1oc2ccccc2c2nn(CN3CCN(S(=O)(=O)c4ccc(C(F)(F)F)cc4)CC3)cc12 | 1.1 | 1.15 | 0.84 | 2.34 | – | 8.12 | 5.75 | 7.51 | 335 | 3.84 | 2.3 |
| O=c1oc2ccccc2c2nn(CN3CCN(S(=O)(=O)c4ccc([N+](=O)[O-])cc4)CC3)cc12 | 2.67 | 2.1 | 0.92 | 2.82 | – | > 10 | 4.14 | 5.45 | 347 | 2.63 | 4.01 |
| O=c1oc2ccccc2c2nn(CN3CCN(S(=O)(=O)c4ccc(Cl)cc4)CC3)cc12 | 0.64 | 1.21 | 0.81 | 1.61 | – | > 10 | 2.19 | 4.72 | 278 | 1.55 | 2.65 |
| O=c1oc2ccccc2c2nn(CN3CCN(S(=O)(=O)CCCl)CC3)cc12 | 78.6 | 68.7 | 45.8 | 62.9 | – | – | – | – | – | – | – |
| O=c1oc2ccccc2c2nn(CN3CCN(S(=O)(=O)C(F)(F)F)CC3)cc12 | > 100 | > 100 | > 100 | > 100 | – | – | – | – | – | – | – |
| Cc1ccc(C)c(S(=O)(=O)N2CCN(Cn3cc4c(=O)oc5ccccc5c4n3)CC2)c1 | 0.22 | 0.48 | 0.13 | 0.66 | – | > 10 | 0.85 | 1.42 | 397 | 0.3 | 0.81 |
| Cc1ccc(S(=O)(=O)N2CCN(Cn3cc4c(=O)oc5ccccc5c4n3)CC2)cc1 | 16.9 | 21.5 | 11.1 | 28.5 | – | – | – | – | – | – | – |
